# Assay outcomes: PubChem BioAssay, The Scripps Research Institute Molecular Screening Center
# The list is not random: actives were taken first. Their share in the collection is about 4.3%.
# GalR3 antagonist = antagonists of human GalR3; HEK293 GalR3-CNG cAMP membrane potential fluorescence; galR3 body fused to GalR1 C-terminus; AID 651719; O60755; inhibition, % at 3 µM; 360,000 compounds, 0.44% hits;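 active = inhibition above the screen-wide average plus 3 SD, cut at about 13% in these data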;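 note: forskolin and galanin both at EC90 stimulate the cells; cAMP rise reported by CNG channel membrane potential dye signal; 0% = forskolin plus galanin with DMSO and 100% = forskolin alone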
# TAAR1 antagonist = human TAAR1 antagonism | Q96RJ0 | AID 624466 | inhibition, % at 3 µM | CHO RD-HGA16 TAAR1, Fluo-8 calcium fluorescence, antagonist | 360,000 compounds, 1.5% hits;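 active = inhibition above a per-plate cutoff, the mean inhibition of test compounds on that plate plus 3 SD, cut at about 49% in these data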;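 note: 0% = DMSO plus EC80 beta-PEA response and 100% = DMSO alone without agonist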
#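 Material: CHO RD-HGA16 cells bearing hTAAR1; compound dosing: one-point dosing, 3 µM nominal final; schedule: dye loading 75 min at 37 °C, then 30 min room temperature; measured by: calcium fluorescence with Fluo-8; control set: vehicle and agonist controls; replication: n of 1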
# TAAR1 ag = human TAAR1 agonism; Q96RJ0; CHO RD-HGA16 TAAR1, Fluo-8 calcium fluorescence; vehicle wells 0%, saturating PEA agonist 100%; activation, % at 3 µM; 360,000 compounds, 0.99% hits; AID 624467;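 active = activation above the mean activation of all test compounds in the run plus 3 SD, cut at about 38% in these data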
#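 Benchmarks: low control DMSO, high control PEA (EC100); System: CHO RD-HGA16 cells carrying human TAAR1 plus Gα16; Detection: Fluo-8 fluorescence, 5 s baseline then 140 s kinetic read; Schedule: 17-24 h plating, Fluo-8 75 min 37 °C, 30 min RT; Read-out basis: % activation from peak over basal fluorescence ratio, DMSO-to-PEA scaled.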
# OX1R antag-1 = antagonists of human orexin 1 receptor (OX1R); 330,000 compounds, 1.8% hits; O43613; OX1R-expressing cells, FRET antagonist read-out; inhibition, % at 6.6 µM; in the data active = inhibition mostly above about 38%, no sharp cut-off; inactive = mostly below about 40%;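 note: 0% = agonist challenge alone and 100% = reference antagonist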
# Target sequence (O43613 whole entry, looked up): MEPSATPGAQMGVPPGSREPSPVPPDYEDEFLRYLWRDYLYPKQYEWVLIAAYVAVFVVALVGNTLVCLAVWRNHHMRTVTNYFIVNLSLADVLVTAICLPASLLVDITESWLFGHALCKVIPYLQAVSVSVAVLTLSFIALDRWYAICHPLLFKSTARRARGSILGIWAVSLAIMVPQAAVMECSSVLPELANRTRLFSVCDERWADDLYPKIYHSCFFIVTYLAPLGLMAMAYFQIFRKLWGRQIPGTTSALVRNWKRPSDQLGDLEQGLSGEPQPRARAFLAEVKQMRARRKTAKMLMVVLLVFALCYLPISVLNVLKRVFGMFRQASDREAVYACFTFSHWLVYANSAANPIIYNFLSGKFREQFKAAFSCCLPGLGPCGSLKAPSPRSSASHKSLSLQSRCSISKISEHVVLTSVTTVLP
# OX1R antag-2 = blocks the human orexin 1 receptor. CHO/OX1R cells, Fluo-8 calcium fluorescence, orexin A. inhibition, % at 5 µM. 330,000 compounds, 0.43% hits. AID 434989;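 active = inhibition above its plate's threshold, mean inhibition of all tested compounds on the plate plus 3 SD, cut at about 37% in these data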;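 note: 0% = orexin A challenge wells and 100% = SB-334867-A antagonist wells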
# CHO parental Ca = counter-screen: ATP calcium response change in parental CHO cells; parental CHO-K1, ATP-induced calcium, Fluo-8 fluorescence; inhibition, % at 5.6 µM; 330,000 compounds, 0.63% hits;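 active = inhibition above that plate's mean sample inhibition plus 3 SD, cut at about 26% in these data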;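 note: 0% = ATP-challenged DMSO wells and 100% = DMSO wells without ATP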
#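 test system = CHO parental line | reagent = ATP stimulus | measured by = intracellular calcium via Fluo-8 no-wash fluorescent dye | control set = ATP and no-ATP DMSO wells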
# TAAR1 ag confirm = human TAAR1 agonism, confirmed. shares compounds with TAAR1 ag. CHO RD-HGA16 TAAR1, Fluo-8 calcium fluorescence; scaled: DMSO 0%, maximal phenethylamine 100%. activation, % at 3 µM. 2,400 compounds, 82% hits;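 active = activation above a cutoff set at the run's mean compound activation plus 3 SD, cut at about 39% in these data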
# Ga16 ag counter = counter-screen for TAAR1 agonists: nonselective agonists in parental cells | shares compounds with TAAR1 ag | CHO-Ga16 parental, Fluo-8 calcium fluorescence; normalized to maximal ATP response, DMSO zero | activation, % at 3 µM | 2,400 compounds, 50% hits;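 active = activation above the run cutoff, the mean activation over all tested wells plus 3 SD, cut at about 12% in these data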;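 note: 0% = DMSO wells and 100% = maximal ATP response on the peak over basal ratio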
# TAAR1 desensitize = counter-screen for human TAAR1 agonists: agonists that desensitize TAAR1 | shares compounds with TAAR1 ag | CHO RD-HGA16 hTAAR1, Fluo-8 calcium, beta-PEA response inhibition | inhibition, % at 3 µM | 2,400 compounds, 46% hits | AID 651951;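 active = inhibition above the run cutoff, the mean inhibition of all test compounds plus 3 SD, cut at about 49% in these data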;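 note: beta-PEA stimulus applied at its EC80; loss of beta-PEA calcium signal after compound pretreatment read as receptor desensitization; 0% = DMSO with beta-PEA at EC80 and 100% = DMSO alone without agonist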
# Ga16 antag count = counter-screen for TAAR1 agonists: nonselective Ga16 antagonists; CHO-Ga16 ATP-induced calcium, Fluo-8 fluorescence; 2,400 compounds, 39% hits; inhibition, % at 3 µM; shares compounds with TAAR1 ag;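 active = inhibition above the plate's mean compound inhibition plus 3 SD, computed per plate, cut at about 22% in these data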;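 note: 0% = EC80 ATP with DMSO and 100% = DMSO wells without ATP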
# Starred values were filed as active, the others as inactive; . = no result given.
SMILES,GalR3 antagonist,TAAR1 antagonist,TAAR1 ag,OX1R antag-1,OX1R antag-2,CHO parental Ca,TAAR1 ag confirm,Ga16 ag counter,TAAR1 desensitize,Ga16 antag count
CCCc1cc(=O)[nH]c(SCC(=O)N2CCc3ccccc3C2)n1,-3,55*,85*,9,-14,-14,92*,5,29,0
COc1ccc(CN2C(=O)C(CC(=O)NCc3cccs3)CC(C(=O)N(C(C)C)C(C)C)=C2C)cc1 (configuration not stated),0,-5,-2,.,.,.,.,.,.,.
O=C(CNc1ccc(Br)cc1)Nc1ccc(S(=O)(=O)N2CCCCC2)cc1,-8,15,23,.,.,.,.,.,.,.
O=C(CC1CCCC1)N[C@H](C(=O)N1CCC[C@H]1C(=O)NCCc1ccccc1Cl)c1ccccc1,-7,53*,55*,.,.,.,86*,7,79*,11
O=C1c2cccc3c(N4CCCCC4)ccc(c23)C(=O)N1c1ccccc1O,-3,65*,130*,13,54*,52*,24,33*,36,50*
Cc1oc(-c2cccs2)nc1CS(=O)CC(=O)NCCc1ccccc1 (configuration not stated),.,-21,58*,1,-18,-15,73*,4,34,4
O=C(O)[C@H]1CCCC[C@H]1C(=O)NCCc1ccccc1,-4,85*,85*,10,-11,-7,97*,5,92*,5
COc1cccc(Cn2c3ccc(NC(=O)CCc4ccc(F)cc4)cc3c(=O)n2C)c1,-4,-2,8,.,.,.,.,.,.,.
C#CCSc1nnc(C)c(C)n1,-6,2,13,25,-18,-3,.,.,.,.
O=C1NC[C@@H](CCCCN2CCN(CCc3ccc(O)cc3)C(=O)C2=O)N(CCC2CCCCC2)C1=O,-3,-6,2,.,.,.,.,.,.,.
Cc1cc(Nc2cccc(C(F)(F)F)c2)cc(=O)n1-c1cccc(C(F)(F)F)c1,-8,-7,0,.,.,.,.,.,.,.
COc1cc(NC(=O)Nc2nnc([C@H]3C[C@H](O)[C@@H](CO)O3)s2)cc(OC)c1OC,1,-23,2,.,.,.,.,.,.,.
CC(=NNC(=O)c1ccncc1)c1ccc2ccccc2c1O,-4,76*,167*,.,.,.,72*,153*,54*,78*
CCC1(c2ccccc2)NC(=O)N(CC(=O)N2CCc3ccccc32)C1=O (configuration not stated),-4,8,19,4,-11,-19,.,.,.,.
CCCc1cc(=O)[nH]c(SCC(=O)c2ccc3c(c2)NC(=O)CO3)n1,2,5,54*,2,-21,-4,5,7,-2,6
CCOc1ccc(NC(=O)Cn2nnc(-c3ccccc3F)n2)cc1,-8,32,75*,5,-16,-17,29,4,11,12
CC1CCCCN1S(=O)(=O)c1ccc(C(=O)N(CCCN(C)C)c2nc3ccc(Br)cc3s2)cc1 (configuration not stated),-5,46,51*,16,4,2,69*,52*,57*,56*
CC(NCc1ccc(OCc2ccc(Cl)cc2)cc1)C(O)c1ccccc1 (configuration not stated),-12,26,52*,6,-3,34,39*,27*,49*,40*
CCOCCC(=O)Nc1ccc2c(c1)c(=O)n(C)n2C/C=C/c1ccccc1,-4,2,0,.,.,.,.,.,.,.
Cn1c(C(=O)N2CCN(c3nc4ccccc4s3)CC2)cc2sccc21,-5,25,46*,23,-10,-12,26,14*,42,25*
CCC(c1nnnn1-c1ccc2c(c1)OCCO2)N1CCN(c2ccc(C)cc2)CC1 (configuration not stated),-9,6,1,.,.,.,.,.,.,.
O=C(Cc1nnc(NC(=O)Nc2ccccc2)s1)NCc1ccccc1,-4,39,60*,17,-9,-13,80*,2,64*,10
COc1ccc(-c2cc(C3CCN(CC(O)C(F)(F)F)CC3)[nH]n2)cc1 (configuration not stated),-14,23,44*,3,-4,0,77*,2,55*,-3
Cc1onc(-c2ccccc2)c1C(=O)N1CCC(C)(C(=O)NS(=O)(=O)C2CC2)C1 (configuration not stated),-4,-20,5,.,.,.,.,.,.,.
CCN1CCN(CCNC(=O)c2ccc(/C=C3/Sc4ccccc4N(Cc4ccccc4C)C3=O)cc2)CC1,-5,32,60*,.,.,.,72*,46*,65*,56*
CCCCCCCCN1C(=O)[C@@H](CC(=O)NCCCOCCCC)C[C@@]2(C(=O)OC)C1=C[C@H](C1CCCC1)O[C@@H]2C,3,-16,-2,.,.,.,.,.,.,.
C/C=C(\C)C(=O)OC1c2c(ccc3ccc(=O)oc23)OC(C)(C)C1OC(C)=O (configuration not stated),-2,62*,51*,26,28,3,45*,29*,79*,54*
FC(F)C(F)(F)c1cc(-c2ccc(Cl)cc2)n[nH]1,1,49,63*,2,73*,56*,57*,22*,48,26*
O=C(O)c1cocc1C(=O)O,-2,4,0,.,.,.,.,.,.,.
Nc1nc2c(ncn2[C@@H]2O[C@H](C(=O)NCCCN3CCCC3=O)[C@@H](O)[C@H]2O)c(=O)[nH]1,-7,-18,2,.,.,.,.,.,.,.
